Screening data deposited in PubChem by Broad Institute.
DYRK1A inh – blocks rat Dyrk1A kinase activity; Q63470; inhibition, % at 12.5 µM; ADP-Glo luminescence, NFATc1 peptide; 0.43% of 310,000 active; in the data active means inhibition above about 50%;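 further: plate controls were vehicle with enzyme for no effect and no enzyme for full effect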
STK33 inh – inhibitors of human STK33 kinase; Q9BYT3; purified STK33, MBP phosphorylation, ADP-Glo luminescence; inhibition, % at 10 µM; 0.073% of 320,000 active; AID 2661;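 active means inhibition at or above 25%, using the most active replicate where run in duplicate; inactive means inhibition below 25%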
Target sequence (Q9BYT3 whole entry, looked up): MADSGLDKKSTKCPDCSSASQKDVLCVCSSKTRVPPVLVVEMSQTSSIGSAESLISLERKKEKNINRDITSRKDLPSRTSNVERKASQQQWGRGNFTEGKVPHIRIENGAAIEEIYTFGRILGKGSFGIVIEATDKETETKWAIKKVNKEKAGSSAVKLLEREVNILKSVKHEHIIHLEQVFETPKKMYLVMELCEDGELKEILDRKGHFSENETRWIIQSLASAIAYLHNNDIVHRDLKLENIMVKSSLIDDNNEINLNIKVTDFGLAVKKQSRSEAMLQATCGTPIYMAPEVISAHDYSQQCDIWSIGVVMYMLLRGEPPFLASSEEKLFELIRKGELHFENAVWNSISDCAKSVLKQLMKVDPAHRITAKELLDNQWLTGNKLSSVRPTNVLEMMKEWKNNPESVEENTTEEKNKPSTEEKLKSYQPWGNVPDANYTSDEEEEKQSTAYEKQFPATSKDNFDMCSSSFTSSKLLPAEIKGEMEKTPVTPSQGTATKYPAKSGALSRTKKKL
GSK3B inh – human GSK3beta kinase inhibition; P49841; GST-GSK3beta kinase, ADP-Glo luminescence, 60 min; hits give low values; AID 2097; 0.038% of 300,000 active; activity score (negative = inhibition), % at 10 µM;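 active means more than half of replicate wells score below -50%, meaning over 50% inhibition versus plate controls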;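 further: 0% = median DMSO wells and -100% = median GW8510 positive control wells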
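test system = GST-tagged human GSK3beta kinase, cell-free | reagent = 25 µM ATP with peptide substrate | dosing = one dose of 10 µM per compound | schedule = 60 min reaction, RT | detection = luminescent ADP-Glo measurement of ADP formed | control set = DMSO neutral wells and GW8510 at 20 µM as positive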
GSK3A inh – inhibitors of human GSK-3 alpha kinase. inhibition, % at 10 µM. ADP-Glo luminescence, 60 min. 0.1% of 320,000 active. AID 2650. P49840;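 active means more than half of replicates show inhibition above 20%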;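 further: GST-tagged GSK-3 alpha with peptide substrate and 25 µM ATP; 0% = DMSO neutral wells and 100% = GW8510 positive control wells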
Starred values were filed as active, the others as inactive; · = no result given. The entries come from a sample that favours hits as a whole.

SMILES | DYRK1A inh | STK33 inh | GSK3B inh | GSK3A inh
CC(=O)OC(C)[C@H]1CC[C@H]2[C@@H]3CC[C@H]4C[C@@H](OC(C)=O)CC[C@]4(C)C3=CC[C@]12C (some centres not stated) | 6 | 0 | 1 | 1
COc1cc(/C=C2\SC(=S)N(NC(=O)c3ccc(O)c(OC)c3)C2=O)ccc1O | 42 | 3 | 0 | 2
O=C(CCSc1nnc2scc(-c3ccccc3)n12)NCc1ccc2c(c1)OCO2 | 1 | 0 | -1 | -3
CCn1c2ccccc2c(=O)c2ccccc21 | 42 | 31* | -18 | 10
Cc1cc(O)c(C=O)c2c1C(=O)Oc1c(CO)c(O)c3c(c1O2)C(O)OC3=O (configuration not stated) | 51* | 57* | · | 6
CCCCC1CN2CCc3c([nH]c4ccccc34)C2(C)C1 (configuration not stated) | -2 | 0 | -7 | -1
Oc1ccc(Nc2nc(-c3ccccc3O)nc3ccccc23)cc1 | 3 | 49* | 0 | -3
CCN(CC)Cc1c(C(=O)N/N=C/c2cccs2)nnn1-c1nonc1N | 14 | -1 | -3 | 76*
O=c1c(OC2OC(CO)C(O)C(O)C2OC2OC(CO)C(O)C(O)C2OC2OC(CO)C(O)C(O)C2O)c(-c2ccc(O)c(O)c2)oc2cc(O)cc(O)c12 (configuration not stated) | 26 | 0 | · | 1
Nc1nc(NCCCN2CCOCC2)nc(Nc2ccc(F)cc2)c1[N+](=O)[O-] | 10 | 0 | 12 | 51*
O=C(c1ccc2c3n(nc2c1)-c1ccccc1CO3)N1CCCCC1 | 44 | 27* | -19 | 32
CCOC(=O)Cc1nnc(NC(=O)COc2ccc(OC)cc2)s1 | · | 0 | 0 | -1
Nc1c(CO)nnn1-c1ccccc1 | 6 | 1 | -21 | 50*
CCOc1cccc(-c2c(C(=O)N/N=C/c3ccncc3)nnn2-c2nonc2N)c1 | 60* | 2 | 5 | 48
COC(=O)CSc1ccc2nnc(-c3ccc(F)cc3)n2n1 | 27 | 3 | -78* | 60*
CCn1cc(C(=O)N(C)CC(OC)OC)c(=O)c2cc(S(=O)(=O)N3CCOCC3)ccc21 | 2 | -1 | 1 | -2
Cc1cc(C=O)c(C)n1-c1cccc(C(=O)O)c1 | -2 | -1 | 4 | -2
COc1cc(/C=N/NC(=O)c2nnn(-c3nonc3N)c2-c2cccs2)ccc1O | 48 | 4 | 1 | 75*
Cc1ccc(C)c(NC(=S)N(C)CCO)c1 | -1 | -1 | -2 | -1
CN(C)c1ccc(C(CNC(=O)c2ccc(-c3ccccc3)cc2)N2CCOCC2)cc1 (configuration not stated) | · | 0 | 2 | -3
COc1c(C)cccc1C(=O)NCc1ccc2c(c1)OCO2 | 1 | 1 | -1 | 0
COc1cccc(C(=O)Nc2ccc(F)cc2F)c1 | 6 | 2 | 0 | -3
Cc1cccc(N=c2oc3cc(O)ccc3cc2C(N)=O)c1 | -6 | 19 | 0 | 56*
CCOc1ccc(-n2c(C)nc3cc(C(=O)NCc4ccc5c(c4)OCO5)ccc32)cc1 | -1 | 1 | 3 | -1
Fc1cccc(Nc2nc(-c3ccncc3)nc3ccccc23)c1 | 2 | -1 | -75* | 0
SMILES | DYRK1A inh | STK33 inh | GSK3B inh | GSK3A inh
C[C@H](CO)N1C[C@H](C)[C@@H](CN(C)S(=O)(=O)c2cn(C)cn2)Oc2c(NS(=O)(=O)c3cn(C)cn3)cccc2C1=O | -1 | · | · | ·
CN(C)C(=O)CSc1ncnc2scc(-c3ccccc3)c12 | 9 | 0 | -2 | 1
CCOc1cccc(-c2c(C(=O)N/N=C(\C)c3ccncc3)nnn2-c2nonc2N)c1 | 0 | 0 | -20 | 69*
NS(=O)(=O)c1ccc(NC(=O)CSc2nnc(-c3ccc(O)cc3)o2)cc1 | 30 | 7 | -2 | 53*
CCn1c2ccc(C)cc2c2nc3cc(C(=O)O)ccc3nc21 | 28 | 57* | -5 | 28
COc1ccc(-c2onc3ccc(C(=O)/C=C/N(C)C)cc23)cc1 | 26 | 31* | -4 | 0
Clc1cccc(Cc2ccc(Cl)nn2)c1 | 1 | -1 | 2 | -1
CC(=O)Nc1cc(OC(C)=O)c2nonc2c1OC(C)=O | · | 2 | · | 68*
CCCCCCCCCCC[N+](C)(C)CC/C=C1/c2ccccc2Sc2ccc(Cl)cc21 | 1 | 31* | -5 | 6
COc1ccc(Cn2c(/C=C/c3ccccc3)nc3ccccc32)cc1 | 0 | 1 | -4 | 0
CCOC(=O)C1CCCN(c2c(NCCc3cccc(C)c3)c(=O)c2=O)C1 (configuration not stated) | -3 | -1 | 2 | -3
O=C(O)c1ccc(S(=O)(=O)/N=C2\C=C(Nc3ccccc3F)C(=O)c3ccccc32)cc1 | 57* | 19 | -12 | 20
O=C(CCl)Oc1ccc2occ(C(=O)c3cccs3)c2c1 | 31 | 3 | -72* | 70*
COc1cc(C2c3sc(=O)[nH]c3SC3C4CCC(C4)C23)ccc1O (configuration not stated) | 0 | 1 | 3 | 78*
COc1ccc(-c2nn(-c3ccccc3)cc2/C=N/O)cc1 | 41 | 0 | -54* | 46
